Measured values taken from ChEMBL document CHEMBL2321868, “The discovery of novel potent trans-3,4-disubstituted pyrrolidine inhibitors of the human aspartic protease renin from in silico three-dimensional (3D) pharmacophore searches” (J Med Chem, 2013).
Calls of active or inactive are those of the source. The rule behind the calls is not given here.

Legend:
[1] = Half life in jugular vein cannulated Sprague-Dawley rat at 2 mg/kg, iv by HPLC-MS analysis; format: ADME, organism-based; parameters: dose 2 mg/kg, route intravenous; conditions: in vivo
Method in brief: (§1)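 Cannulated, fed Sprague–Dawley rats were given 2 mg/kg intravenously and 6 mg/kg orally. Oral bioavailability came from the two routes. t1/2, plasma clearance and Vdss were estimated. Oral Cmax and AUC were taken over 0–24 h.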

[2] = test system: Rattus norvegicus; assay: Antihypertensive activity in double transgenic rat overexpressing human renin and human angiotensinogen assessed as reduction in mean arterial pressure at 30 mg/kg, po; format: functional, Artery
Method in brief: (§2)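 Double-transgenic rats overexpressing human renin and human angiotensinogen, with telemetry. Each received a single oral dose of 6 or 30 mg/kg. The read-out was mean arterial pressure, reported as the peak change from dosing.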

[3] = biological target: T1, Beta-secretase 2 (Homo sapiens, UniProt Q9Y5Z0); assay: Inhibition of human recombinant BACE-2 expressed in baculovirus-infected insect sf9 cells using RE( EDANS)-EVNLDAEF-K(DABSYL)-R as substrate incubated for 1 hr prior to substrate addition measured after 1 hr by FRET-based enzymatic assay
T1 sequence (Q9Y5Z0 whole entry): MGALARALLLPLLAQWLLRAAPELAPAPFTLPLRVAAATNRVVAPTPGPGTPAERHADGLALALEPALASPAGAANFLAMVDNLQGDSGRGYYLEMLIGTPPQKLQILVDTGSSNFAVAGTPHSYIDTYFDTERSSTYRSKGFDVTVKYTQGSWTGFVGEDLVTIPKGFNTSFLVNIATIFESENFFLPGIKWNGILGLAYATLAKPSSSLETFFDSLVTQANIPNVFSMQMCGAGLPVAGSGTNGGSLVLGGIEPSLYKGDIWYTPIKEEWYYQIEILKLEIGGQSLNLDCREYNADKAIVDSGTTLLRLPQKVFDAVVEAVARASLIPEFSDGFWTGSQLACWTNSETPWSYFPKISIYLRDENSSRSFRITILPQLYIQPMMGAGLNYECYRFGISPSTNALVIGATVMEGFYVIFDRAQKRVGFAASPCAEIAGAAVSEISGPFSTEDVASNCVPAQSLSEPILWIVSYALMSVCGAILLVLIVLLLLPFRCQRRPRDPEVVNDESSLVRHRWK

[4] = biological target: Beta-secretase 1 (Homo sapiens, UniProt P56817); assay: Inhibition of human recombinant BACE-1 expressed in baculovirus-infected insect sf9 cells using RE( EDANS)-EVNLDAEF-K(DABSYL)-R as substrate incubated for 1 hr prior to substrate addition measured after 1 hr by FRET-based enzymatic assay
[5] = AUC (0 to 24 hrs) in jugular vein cannulated Sprague-Dawley rat at 6 mg/kg, po by HPLC-MS analysis; format: ADME, organism-based; parameters: time < 24 hr, dose 6 mg/kg, route oral; conditions: plasma; method in brief: as §1
[6] = biological target: T2, Renin (Homo sapiens, UniProt P00797); assay: Inhibition of human recombinant renin expressed in CHO cells using RE(EDANS)IHPFHLVIHTK(Dabcyl)R as substrate incubated for 1 hr prior to substrate addition measured after 2 hrs by FRET-based enzymatic assay
T2 sequence (P00797 whole entry): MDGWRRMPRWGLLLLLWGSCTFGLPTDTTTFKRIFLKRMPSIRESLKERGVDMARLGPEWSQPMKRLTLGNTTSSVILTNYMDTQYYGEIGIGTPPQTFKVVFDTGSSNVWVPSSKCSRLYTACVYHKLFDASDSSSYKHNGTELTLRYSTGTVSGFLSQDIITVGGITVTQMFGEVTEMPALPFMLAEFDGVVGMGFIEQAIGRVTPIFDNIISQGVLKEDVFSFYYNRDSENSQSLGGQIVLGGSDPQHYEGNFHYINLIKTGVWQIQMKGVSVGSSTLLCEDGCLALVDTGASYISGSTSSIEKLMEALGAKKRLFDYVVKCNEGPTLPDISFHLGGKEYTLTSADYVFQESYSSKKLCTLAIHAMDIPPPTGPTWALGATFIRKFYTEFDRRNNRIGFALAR

[7] = biological target: Voltage-gated inwardly rectifying potassium channel KCNH2 (Homo sapiens, UniProt Q12809); assay: Inhibition of human ERG by dofetilide binding assay
Method in brief: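 hERG affinity from an in vitro dofetilide binding assay. The IC50 is the mean of two independent measurements.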

[8] = biological target: T2, Renin; assay: Inhibition of renin in human plasma using RE(EDANS)IHPFHLVIHTK(Dabcyl)R as substrate incubated for 1 hr prior to substrate addition measured after 2 hrs by FRET-based enzymatic assay
Method in brief: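 Renin activity measured in the presence of human plasma by FRET cleavage of the quenched peptide substrate. IC50 is the half-maximal inhibition.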

[9] = biological target: Cathepsin D (Homo sapiens, UniProt P07339); assay: Inhibition of human recombinant cathepsin-D expressed in baculovirus-infected insect sf9 cells using Ac- E-D(EDANS)-KPILFFRLG-K(Dabcyl)-E-Amid as substrate incubated for 1 hr prior to substrate addition measured after 1 hr by FRET-based enzymatic assay
[10] = biological target: T3, 5-hydroxytryptamine receptor 1A (Homo sapiens, UniProt P08908); assay: Inhibition of 5-HT1A (unknown origin)
T3 sequence (P08908 whole entry): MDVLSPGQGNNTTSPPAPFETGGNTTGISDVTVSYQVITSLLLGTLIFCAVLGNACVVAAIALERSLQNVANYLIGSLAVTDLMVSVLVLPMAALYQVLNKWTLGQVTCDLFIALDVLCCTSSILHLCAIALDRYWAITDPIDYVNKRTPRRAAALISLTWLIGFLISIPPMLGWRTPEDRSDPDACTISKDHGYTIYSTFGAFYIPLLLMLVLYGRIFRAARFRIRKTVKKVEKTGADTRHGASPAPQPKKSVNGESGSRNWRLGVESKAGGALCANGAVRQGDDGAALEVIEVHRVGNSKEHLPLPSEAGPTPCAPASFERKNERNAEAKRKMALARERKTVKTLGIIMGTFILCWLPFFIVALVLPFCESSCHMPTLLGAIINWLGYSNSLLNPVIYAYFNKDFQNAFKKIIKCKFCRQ

[11] = biological target: 5-hydroxytryptamine receptor 2B (Homo sapiens, UniProt P41595); assay: Inhibition of 5-HT2B (unknown origin)
[12] = test system: Rattus norvegicus; assay: Antihypertensive activity in double transgenic rat overexpressing human renin and angiotensinogen assessed as reduction in mean arterial pressure at 6 to 30 mg/kg, po after 12 hrs; format: functional, organism-based; conditions: Artery; method in brief: as §2

Sequence of Cathepsin D (P07339 65-162 limits assumed): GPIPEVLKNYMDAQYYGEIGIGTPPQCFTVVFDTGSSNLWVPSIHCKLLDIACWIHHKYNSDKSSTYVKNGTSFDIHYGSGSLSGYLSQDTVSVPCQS
Sequence of Cathepsin D (P07339 169-412 limits assumed): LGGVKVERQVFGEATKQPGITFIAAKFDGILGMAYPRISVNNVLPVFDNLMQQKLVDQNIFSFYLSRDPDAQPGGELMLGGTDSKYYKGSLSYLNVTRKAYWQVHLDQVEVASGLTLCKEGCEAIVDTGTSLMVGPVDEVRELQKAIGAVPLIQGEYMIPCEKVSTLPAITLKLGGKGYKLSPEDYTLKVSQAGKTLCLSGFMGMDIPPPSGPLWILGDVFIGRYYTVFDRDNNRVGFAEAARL
Sequence of Beta-secretase 1 (P56817 whole entry): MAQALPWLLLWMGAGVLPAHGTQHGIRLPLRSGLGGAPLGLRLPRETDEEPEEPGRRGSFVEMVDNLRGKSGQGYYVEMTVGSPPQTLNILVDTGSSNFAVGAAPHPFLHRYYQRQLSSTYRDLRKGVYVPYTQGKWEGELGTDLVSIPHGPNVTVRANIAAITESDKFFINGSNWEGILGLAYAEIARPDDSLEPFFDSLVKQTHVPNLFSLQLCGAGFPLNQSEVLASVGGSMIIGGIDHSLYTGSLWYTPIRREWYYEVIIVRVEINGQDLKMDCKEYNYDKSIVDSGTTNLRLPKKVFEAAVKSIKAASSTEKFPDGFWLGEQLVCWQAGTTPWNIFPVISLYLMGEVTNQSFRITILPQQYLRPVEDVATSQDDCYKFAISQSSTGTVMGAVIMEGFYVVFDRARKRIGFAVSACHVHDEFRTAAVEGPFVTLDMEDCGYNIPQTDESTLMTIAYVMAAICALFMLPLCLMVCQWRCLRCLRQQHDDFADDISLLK
Sequence of Voltage-gated inwardly rectifying potassium channel KCNH2 (Q12809 whole entry): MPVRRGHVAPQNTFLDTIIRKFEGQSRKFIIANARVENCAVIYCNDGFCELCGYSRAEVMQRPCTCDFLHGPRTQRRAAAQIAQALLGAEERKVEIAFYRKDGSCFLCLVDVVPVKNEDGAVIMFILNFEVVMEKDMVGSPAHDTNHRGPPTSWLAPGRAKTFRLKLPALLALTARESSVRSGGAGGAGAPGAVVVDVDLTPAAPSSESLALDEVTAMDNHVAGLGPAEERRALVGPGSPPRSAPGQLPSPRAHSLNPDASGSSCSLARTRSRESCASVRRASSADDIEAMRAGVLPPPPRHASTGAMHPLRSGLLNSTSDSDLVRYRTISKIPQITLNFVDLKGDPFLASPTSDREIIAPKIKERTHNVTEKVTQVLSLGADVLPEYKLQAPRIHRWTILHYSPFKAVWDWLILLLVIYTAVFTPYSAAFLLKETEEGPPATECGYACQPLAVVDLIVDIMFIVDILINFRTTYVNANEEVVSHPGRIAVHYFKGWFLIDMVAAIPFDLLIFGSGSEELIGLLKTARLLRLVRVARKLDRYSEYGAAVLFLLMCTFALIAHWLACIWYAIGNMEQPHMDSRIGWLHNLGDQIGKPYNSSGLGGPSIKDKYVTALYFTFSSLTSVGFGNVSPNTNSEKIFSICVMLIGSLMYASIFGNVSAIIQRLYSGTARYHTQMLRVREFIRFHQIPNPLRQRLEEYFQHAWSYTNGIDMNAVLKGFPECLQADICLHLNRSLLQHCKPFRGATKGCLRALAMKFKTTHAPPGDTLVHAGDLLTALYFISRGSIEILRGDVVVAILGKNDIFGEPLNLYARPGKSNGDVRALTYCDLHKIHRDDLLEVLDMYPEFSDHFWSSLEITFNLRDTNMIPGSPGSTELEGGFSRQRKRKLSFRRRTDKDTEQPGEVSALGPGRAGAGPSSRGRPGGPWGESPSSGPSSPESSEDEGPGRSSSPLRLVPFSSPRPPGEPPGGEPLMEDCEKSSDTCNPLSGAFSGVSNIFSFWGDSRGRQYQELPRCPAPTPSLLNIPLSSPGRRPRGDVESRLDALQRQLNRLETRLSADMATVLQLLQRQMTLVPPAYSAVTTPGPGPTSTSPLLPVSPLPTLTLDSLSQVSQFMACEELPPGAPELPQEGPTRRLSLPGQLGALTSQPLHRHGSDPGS
Sequence of 5-hydroxytryptamine receptor 2B (P41595 whole entry): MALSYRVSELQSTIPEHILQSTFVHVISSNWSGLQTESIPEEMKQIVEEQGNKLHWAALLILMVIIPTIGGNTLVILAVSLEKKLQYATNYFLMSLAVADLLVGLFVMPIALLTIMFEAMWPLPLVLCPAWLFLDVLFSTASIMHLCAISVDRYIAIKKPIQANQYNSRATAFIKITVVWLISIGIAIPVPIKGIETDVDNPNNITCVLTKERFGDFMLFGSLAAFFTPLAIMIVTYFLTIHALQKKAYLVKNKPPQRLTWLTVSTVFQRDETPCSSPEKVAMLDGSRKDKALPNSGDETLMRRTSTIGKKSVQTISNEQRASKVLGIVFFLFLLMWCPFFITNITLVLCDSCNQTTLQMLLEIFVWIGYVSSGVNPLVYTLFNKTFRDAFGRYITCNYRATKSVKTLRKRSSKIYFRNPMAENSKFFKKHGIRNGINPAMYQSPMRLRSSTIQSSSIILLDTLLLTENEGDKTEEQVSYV

COCCCOc1cc(C(=O)N(C[C@@H]2CNC[C@H]2Cc2ccccc2)C(C)C)ccc1OC.Cl
half-life [1]: 2 h | Activity [2]: 35 mmHg | IC50 [3]: > 30 µM | IC50 [4]: > 30 µM | AUC(0-t) at 24 h [5]: 4.81 µM·h | IC50 [6]: 0.17 µM | IC50 [7]: 14.5 µM | IC50 [8]: 0.3 µM | IC50 [9]: > 30 µM | IC50 [10]: > 1 µM | IC50 [11]: > 1 µM | Activity [12]: Active
